For assay [1], the target named is T1, Kappa-type opioid receptor (Homo sapiens, UniProt P41145). Nature of the assay: Displacement of [3H]diprenorphine from human kappa opioid receptor expressed in CHO cells. It counts as cell-based. The essentials: (§1)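 Competitive inhibition of [3H]diprenorphine binding to membranes from CHO cells stably transfected with human κ, rat μ or mouse δ receptor; testing blinded to compound identity and molecular mass; mean of three independent experiments in duplicate.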

The target in assay [2] is Mu-type opioid receptor (Rattus norvegicus, UniProt P33535). Nature of the assay: Displacement of [3H]diprenorphine from rat mu opioid receptor expressed in CHO cells. It counts as cell-based. In outline: as §1
Background: Loss of bound radioactivity is the signal in a displacement assay; it reports binding, not function.

Assay [3] has as its target Delta-type opioid receptor (Mus musculus, UniProt P32300). Nature of the assay: Displacement of [3H]diprenorphine from mouse delta opioid receptor expressed in CHO cells. It counts as cell-based. The essentials:
as §1

Assay [4] deals with T1, Kappa-type opioid receptor. As to the kind of experiment: Agonist activity at human kappa opioid receptor expressed in CHO cells assessed as stimulation of [35S]GTPgammaS binding. Format: functional, cell-based. In outline: (§2)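 Potency and efficacy from [35S]GTPγS binding to membranes of CHO cells stably expressing human κ receptor; testing blinded to compound identity and molecular mass.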
Background: GTPγS is a poorly hydrolysed GTP analogue; its binding reports G protein activation.

Assay [5] has as its target T1, Kappa-type opioid receptor. As to the kind of experiment: Agonist activity at human kappa opioid receptor expressed in CHO cells assessed as stimulation of [35S]GTPgammaS binding relative to U50488H. Format: functional, cell-based. The essentials:
as §2

A short description of assay [6]: Selectivity for human kappa opioid receptor over rat mu opioid receptor.
Assay [7] in a line: Selectivity for human kappa opioid receptor over mouse delta opioid receptor.

The values below come from ChEMBL document CHEMBL1143255, “Standard protecting groups create potent and selective kappa opioids: salvinorin B alkoxymethyl ethers” (Bioorg Med Chem, 2008).

Chain of Mu-type opioid receptor (P33535 whole entry): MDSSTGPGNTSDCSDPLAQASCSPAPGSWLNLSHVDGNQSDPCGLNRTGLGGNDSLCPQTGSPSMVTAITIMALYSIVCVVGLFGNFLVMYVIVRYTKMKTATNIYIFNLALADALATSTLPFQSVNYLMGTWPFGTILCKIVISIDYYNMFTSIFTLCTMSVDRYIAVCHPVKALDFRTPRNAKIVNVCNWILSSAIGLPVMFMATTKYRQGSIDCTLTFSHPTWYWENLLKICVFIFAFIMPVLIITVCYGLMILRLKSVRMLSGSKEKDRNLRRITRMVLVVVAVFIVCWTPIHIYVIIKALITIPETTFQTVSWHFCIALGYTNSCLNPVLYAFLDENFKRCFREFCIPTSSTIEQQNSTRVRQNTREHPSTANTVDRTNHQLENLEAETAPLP
T1 sequence (P41145 whole entry): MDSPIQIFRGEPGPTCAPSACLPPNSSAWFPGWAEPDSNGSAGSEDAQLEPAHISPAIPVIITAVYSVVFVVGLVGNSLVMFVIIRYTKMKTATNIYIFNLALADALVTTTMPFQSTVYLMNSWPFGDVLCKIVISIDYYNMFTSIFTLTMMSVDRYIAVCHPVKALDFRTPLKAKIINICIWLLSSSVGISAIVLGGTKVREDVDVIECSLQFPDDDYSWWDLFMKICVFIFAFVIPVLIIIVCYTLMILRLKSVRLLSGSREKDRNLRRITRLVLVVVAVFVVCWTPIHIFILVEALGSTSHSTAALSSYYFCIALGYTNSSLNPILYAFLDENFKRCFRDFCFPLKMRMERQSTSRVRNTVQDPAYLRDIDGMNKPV
Chain of Delta-type opioid receptor (P32300 whole entry): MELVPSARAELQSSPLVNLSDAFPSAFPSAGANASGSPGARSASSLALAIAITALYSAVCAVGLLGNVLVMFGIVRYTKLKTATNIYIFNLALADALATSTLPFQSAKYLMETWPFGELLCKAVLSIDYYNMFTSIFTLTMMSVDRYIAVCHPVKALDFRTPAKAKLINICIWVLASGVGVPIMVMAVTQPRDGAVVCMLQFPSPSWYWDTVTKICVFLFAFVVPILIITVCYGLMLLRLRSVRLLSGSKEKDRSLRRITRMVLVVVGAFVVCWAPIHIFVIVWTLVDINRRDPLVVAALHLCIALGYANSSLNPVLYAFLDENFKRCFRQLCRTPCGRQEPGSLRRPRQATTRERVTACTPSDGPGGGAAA

As usually defined, the Ki is the equilibrium dissociation constant of an inhibitor or competing ligand from its target. Low readings indicate tighter binding, high ones weaker binding. A word on the EC50: it is the concentration giving half of the maximal effect. The Emax is the greatest response seen or fitted, relative to the assay's reference. For the compound `COC(=O)[C@@H]1C[C@H](OCOCc2ccccc2)C(=O)[C@H]2[C@@]1(C)CC[C@H]1C(=O)O[C@H](c3ccoc3)C[C@]21C` [SALVINORIN B BENZYLOXYMETHYL ETHER], the results for the Ki in assay [1], in assay [2] and in assay [3] were 147 nM, greater than 1000 nM and greater than 1000 nM, respectively. In addition, the EC50 in assay [4] was found to be 274 nM. In assay [5], the Emax was determined as 81%.
In the case of `CCCCOCO[C@H]1C[C@@H](C(=O)OC)[C@]2(C)CC[C@H]3C(=O)O[C@H](c4ccoc4)C[C@]3(C)[C@H]2C1=O` [SALVINORIN B BUTOXYMETHYL ETHER], the inhibition constant (Ki) was 5.3 nM in assay [1], greater than 1000 nM in assay [2] and greater than 1000 nM in assay [3]. Also, in assay [4], the concentration giving a half-maximal response (EC50) worked out at 20 nM. Further, in assay [5], the Emax came out at 81%.
`CCO[C@H]1C[C@@H](C(=O)OC)[C@]2(C)CC[C@H]3C(=O)O[C@H](c4ccoc4)C[C@]3(C)[C@H]2C1=O` [DEOXY SALVINORIN A]: in assay [4], the half-maximal effective concentration (EC50) was determined as 18 nM.
As to `COC(=O)[C@@H]1C[C@H](OCOCC[Si](C)(C)C)C(=O)[C@H]2[C@@]1(C)CC[C@H]1C(=O)O[C@H](c3ccoc3)C[C@]21C`, the Ki in assay [1], in assay [2] and in assay [3] was greater than 1000 nM throughout. For the same compound, in assay [4], the half-maximal effective concentration (EC50) was 1660 nM. Also, the Emax in assay [5] stood at 81%.
As for `CCCOCO[C@H]1C[C@@H](C(=O)OC)[C@]2(C)CC[C@H]3C(=O)O[C@H](c4ccoc4)C[C@]3(C)[C@H]2C1=O` [SALVINORIN B PROPOXYMETHYL ETHER], the figures for the inhibition constant (Ki) in assay [1], in assay [2] and in assay [3] were 2.2 nM, greater than 1000 nM and greater than 1000 nM, respectively. The EC50 in assay [4] was determined as 5.2 nM. Also, in assay [5], the Emax was 81%.
For the compound `COC(=O)[C@@H]1C[C@H](OC2CCCCO2)C(=O)[C@H]2[C@@]1(C)CC[C@H]1C(=O)O[C@H](c3ccoc3)C[C@]21C` (some centres undefined), the inhibition constant Ki is 4 nM in assay [1], greater than 1000 nM in assay [2] and greater than 1000 nM in assay [3]. For the same compound, in assay [4], the concentration for a half-maximal effect (EC50) is 2.8 nM. The maximal effect (Emax) in assay [5] amounted to 81%.
`COC(=O)[C@@H]1C[C@H](OCOCC(F)(F)F)C(=O)[C@H]2[C@@]1(C)CC[C@H]1C(=O)O[C@H](c3ccoc3)C[C@]21C`: the figures for the inhibition constant (Ki) in assay [1], in assay [2] and in assay [3] were 31 nM, greater than 1000 nM and greater than 1000 nM, respectively. Also, in assay [4], the EC50 turned out to be 75 nM. For the same compound, in assay [5], the Emax is 81%.
Turning to `COC(=O)[C@@H]1C[C@H](OCF)C(=O)[C@H]2[C@@]1(C)CC[C@H]1C(=O)O[C@H](c3ccoc3)C[C@]21C` [SALVINORIN B FLUOROMETHYL ETHER], the inhibitory constant (Ki) was 50 nM in assay [1], greater than 1000 nM in assay [2] and greater than 1000 nM in assay [3]. In addition, the concentration for a half-maximal effect (EC50) in assay [4] was determined as 26 nM. Besides, in assay [5], the Emax was found to be 81%.
In the case of `CCOC(C)O[C@H]1C[C@@H](C(=O)OC)[C@]2(C)CC[C@H]3C(=O)O[C@H](c4ccoc4)C[C@]3(C)[C@H]2C1=O` (some centres undefined) [listing 1 of 3 here], in assay [5], the Emax came to 81%.
On to `CCOC(C)O[C@H]1C[C@@H](C(=O)OC)[C@]2(C)CC[C@H]3C(=O)O[C@H](c4ccoc4)C[C@]3(C)[C@H]2C1=O` (some centres undefined) [listing 2 of 3 here], for which the inhibitory constant (Ki) in assay [2] and in assay [3] was greater than 1000 nM throughout.
In the case of `COC(=O)[C@@H]1C[C@H](OCOC(C)C)C(=O)[C@H]2[C@@]1(C)CC[C@H]1C(=O)O[C@H](c3ccoc3)C[C@]21C` [SALVINORIN B ISOPROPOXYMETHYL ETHER], the values for the Ki in assay [1], in assay [2] and in assay [3] were 1.6 nM, greater than 1000 nM and greater than 1000 nM, respectively. In addition, the concentration giving a half-maximal response (EC50) in assay [4] stood at 4.2 nM. Also, the Emax in assay [5] turned out to be 81%.
`COCCOCO[C@H]1C[C@@H](C(=O)OC)[C@]2(C)CC[C@H]3C(=O)O[C@H](c4ccoc4)C[C@]3(C)[C@H]2C1=O`: the values for the Ki in assay [1], in assay [2] and in assay [3] were 141 nM, greater than 1000 nM and greater than 1000 nM, respectively. Also, in assay [4], the concentration giving a half-maximal response (EC50) came out at 320 nM. In addition, in assay [5], the maximum response (Emax) came out at 81%.
In the case of `COC(=O)[C@@H]1C[C@H](OCOC(C)(C)C)C(=O)[C@H]2[C@@]1(C)CC[C@H]1C(=O)O[C@H](c3ccoc3)C[C@]21C`, the inhibition constant (Ki) was 35 nM in assay [1], greater than 1000 nM in assay [2] and greater than 1000 nM in assay [3]. Further, the EC50 in assay [4] is 108 nM. For the same compound, the Emax in assay [5] was 81%.
With `CCOC(C)O[C@H]1C[C@@H](C(=O)OC)[C@]2(C)CC[C@H]3C(=O)O[C@H](c4ccoc4)C[C@]3(C)[C@H]2C1=O` (some centres undefined) [listing 3 of 3 here], the Ki in assay [2] (cho) and in assay [3] (cho) was greater than 1000 nM each time.
With `COC(=O)[C@@H]1C[C@H](OC(C)(C)OC)C(=O)[C@H]2[C@@]1(C)CC[C@H]1C(=O)O[C@H](c3ccoc3)C[C@]21C`, the Ki in assay [1] is 72 nM; in assay [2] it was greater than 1000 nM; in assay [3], greater than 1000 nM. Also, the concentration giving a half-maximal response (EC50) in assay [4] was 72 nM. Besides, the Emax in assay [5] was 81%.
For `COC(=O)[C@@H]1C[C@H](OCSC)C(=O)[C@H]2[C@@]1(C)CC[C@H]1C(=O)O[C@H](c3ccoc3)C[C@]21C` [SALVINORIN B METHYLTHIOMETHYL ETHER], the inhibitory constant (Ki) in assay [1] is 13 nM; in assay [2] it was greater than 1000 nM; in assay [3], greater than 1000 nM. In addition, the EC50 in assay [4] stood at 31 nM. Moreover, in assay [5], the Emax is 81%.
As for `COC(=O)[C@@H]1C[C@H](OCOCCF)C(=O)[C@H]2[C@@]1(C)CC[C@H]1C(=O)O[C@H](c3ccoc3)C[C@]21C`, the Ki is 1.9 nM in assay [1], greater than 1000 nM in assay [2] and greater than 1000 nM in assay [3]. For the same compound, in assay [4], the EC50 came out at 3.8 nM. Further, the maximum response (Emax) in assay [5] stood at 81%. In addition, the Selectivity ratio in assay [6] is greater than 500.
Turning to `CCOCO[C@H]1C[C@@H](C(=O)OC)[C@]2(C)CC[C@H]3C(=O)O[C@H](c4ccoc4)C[C@]3(C)[C@H]2C1=O` [SALVINORIN B ETHOXYMETHYL ETHER], the results for the inhibition constant (Ki) in assay [1], in assay [2] and in assay [3] were 0.32 nM, greater than 1000 nM and greater than 1000 nM, respectively. Further, in assay [4], the EC50 was 0.14 nM. In addition, the Emax in assay [5] was found to be 81%. For the same compound, the Selectivity ratio in assay [6] and in assay [7] was greater than 3000 in each case.
